DDE Tn7 FP inh: inhibitors of Tn7 peptide binding to fibrin DD(E), primary screen, biochemical, fluorescence polarization, human fibrin, Tn7 probe; Fibrinogen beta chain (Homo sapiens), P02675; FP displacement of FITC-Tn7 peptide from fibrin DD(E); 0% = median of compound wells per plate; inhibition, % at 8.3 µM; 370,000 tested, 0.13% active;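 active = inhibition above the mean of compounds falling within the control limits plus 3 SD of them, cut at about 14% in these data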
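Assay system: human fibrin DD(E) protein / Input: 2 µM fibrin DD(E) / Benchmarks: high control of 10 µM Aha-Tn7 peptide / Measured by: fluorescence polarization of the labelled Tn7 tracer / Medium: Tris buffer with calcium and detergent, pH 7.8 / Timing: 10 min compound pre-incubation, 3 h probe incubation at room temperature / Repeats: one replicate per compound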
SIAE primary: human SIAE inhibitors, primary screen, biochemical, fluorescence polarization, FP-Rh probe, 1536-well HTS; Sialate O-acetylesterase (Homo sapiens), Q9HAT2; inhibition, % at 9.66 µM; 370,000 tested, 0.69% active; AID 1053197, 2014; SIAE FP-Rh probe binding;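 active = inhibition above a cutoff: mean of compounds within the control limits plus 3 SD of those, cut at about 17% in these data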
HTRA1 inh: HTRA1 serine protease inhibitors, primary screen, biochemical, fluorescence polarization, HTS. inhibition, % at 5.96 µM. AID 504803, 2011. Q92743. recombinant HTRA1, FP-rhodamine activity-based probe. 340,000 tested, 0.5% active; in the data active = inhibition above about 36%
Target sequence (Q92743 whole entry, looked up): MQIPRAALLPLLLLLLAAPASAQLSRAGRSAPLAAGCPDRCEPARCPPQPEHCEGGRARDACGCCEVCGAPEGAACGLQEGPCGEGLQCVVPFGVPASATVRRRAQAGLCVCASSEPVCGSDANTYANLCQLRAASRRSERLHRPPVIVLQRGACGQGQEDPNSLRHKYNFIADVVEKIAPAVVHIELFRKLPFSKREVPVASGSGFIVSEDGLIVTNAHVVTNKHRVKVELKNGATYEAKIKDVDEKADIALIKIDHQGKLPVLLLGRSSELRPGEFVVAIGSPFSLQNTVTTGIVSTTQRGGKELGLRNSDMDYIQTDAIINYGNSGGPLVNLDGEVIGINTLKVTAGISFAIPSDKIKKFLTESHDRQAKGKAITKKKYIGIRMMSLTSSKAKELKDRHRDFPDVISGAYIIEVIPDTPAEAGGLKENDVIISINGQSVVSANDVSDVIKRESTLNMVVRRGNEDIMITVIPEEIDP
DDE Tn6 FP inh: inhibitors of Tn6 peptide binding to fibrin DD(E), primary screen, biochemical, fluorescence polarization, human fibrin, Tn6 probe | AID 720509, 2013 | Fibrin DD(E) TRITC-Tn6 fluorescence polarization displacement | inhibition, % at 8.3 µM | 370,000 tested, 0.21% active;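 active = inhibition above a per-campaign cutoff: mean of compounds within control limits plus 3 SD, cut at about 15% in these data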
TCR CD3 inh: inhibitors of human TCR-CD3 interaction, primary screen, biochemical, fluorescence, TAMRA-labeled TCR probe; T-cell receptor (TCR); inhibition, % at 9.4 µM; 360,000 tested, 0.37% active; AID 651800, 2012; in the data active = inhibition above about 19%;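 also: recombinant mutant TCR 2C K166C tagged with TAMRA read by polarization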
ABHD4 inh: ABHD4 inhibitors, primary screen, biochemical, fluorescence polarization, mouse; (Lyso)-N-acylphosphatidylethanolamine lipase (Mus musculus), Q8VD66; purified mABHD4, FP-Rh probe fluorescence polarization; inhibition, % at 8.92 µM; 370,000 tested, 0.54% active; AID 720543, 2013;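 active = inhibition exceeding the mean over every tested compound plus 3 SD, cut at about 30% in these data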
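Doses – 8.92 µM, single dose · Material – wild-type mouse ABHD4 protein · Replication – single well per compound (singlicate) · Measure – percent inhibition of probe binding, normalized to plate controls · Schedule – 45 min compound pre-incubation plus 60 min probe step, 25 °C · Detection – fluorescence polarization with parallel and perpendicular emission, 525/598 nm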
HTRA1 conf: HTRA1 protease inhibitors, retest, confirmation, biochemical, fluorescence polarization | 1,600 tested, 66% active | shares compounds with HTRA1 inh | recombinant HTRA1, FP-rhodamine activity-based probe | inhibition, % at 5.96 µM;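 active = mean inhibition over three repeats above a set limit taken from the earlier primary screen, cut at about 37% in these data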;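 also: inhibitors block probe binding so polarization drops and inhibition rises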
Hits are given with their value; 0 = inactive; - = no result shown. Sampled rows, rich in hits. Any-hit rate of the full collection: about 1.8%.

SMILES	DDE Tn7 FP inh	SIAE primary	HTRA1 inh	DDE Tn6 FP inh	TCR CD3 inh	ABHD4 inh	HTRA1 conf
COc1cc(C(C(=O)NC(C)(C)C)N(C(=O)CNC(=O)c2cccs2)c2ccc(C(C)C)cc2)cc(OC)c1OC (stereo not drawn)	0	0	39.3	0	0	0	48.9
CCOC(=O)N1CCN(S(=O)(=O)c2ccc(C(=O)Nc3sc4c(c3C(=O)OC)CCN(C)C4)cc2)CC1	0	0	53	0	0	0	49
CN1/C(=C\C(=O)C(F)F)C(C)(C)c2ccccc21	0	0	0	0	0	0	-
Cc1ccc[n+](-c2[nH]c(=O)sc2/C=N/N=C(\[O-])CCn2c3ccccc3c3ccccc32)c1	0	0	0	0	0	0	-
CCCC(=O)NC(c1ccco1)c1cc(Cl)c2cccnc2c1O (stereo not drawn)	0	0	47	0	0	0	54
Brc1csc(/C=N/Nc2nc3ccccc3s2)c1	0	0	40	0	0	0	0
COc1ccc2nc3ccccc3nc2c1N	0	0	49	0	0	0	0
Cc1cc(C)nc(Nc2ccc(N3CCCC3)cc2)n1	0	0	40.4	0	0	0	40.1
COc1ccc(Cn2nnnc2C(c2ccc(C)cc2)N2CCN(C3CCCC3)CC2)cc1 (stereo not drawn)	0	0	0	0	0	0	-
CCOc1ccc(/C=C2\SC(=S)N(Nc3ccccc3)C2=O)cc1OC	0	0	0	0	0	0	-
Cc1cc(-c2ccccc2)nc(N/N=C/c2ccc(O)cc2O)n1	0	0	41	0	0	0	75
O=C1c2ccccc2C(Nc2ccc3c(c2)OCO3)N1Cc1ccc2c(c1)OCO2 (stereo not drawn)	0	0	0	0	0	0	-
Oc1ccc2ccccc2c1C1Nc2cccc3cccc(c23)N1	-	-	51.6	-	-	-	0
CC1(C)CC(=O)C=C(c2ccccc2F)C1=O	0	0	-	0	0	0	-
Cc1ccc2nc(-c3ccccn3)[nH]c2c1	0	0	41.7	0	0	0	0
COC(=O)C1CN(C2CCCC2)CCS(=O)(=O)N1Cc1ccc(OC)cc1 (stereo not drawn)	0	0	-	0	-	0	-
O=C(Cc1nnc(NC(=O)c2ccccc2)s1)N/N=C/c1ccc(O)cc1	0	0	0	0	0	0	-
O=C(N/N=C1/CCSC1)c1cc(Br)ccc1O	0	0	45	0	0	0	0
CC1Cc2ccccc2N1CC(=O)N(C)c1c(N)n(Cc2ccccc2)c(=O)[nH]c1=O (stereo not drawn)	0	0	43.4	0	0	0	0
NC(=O)/C(=N\OC(=O)c1ccco1)c1nc(-c2ccc(Br)cc2)cs1	0	0	66.5	0	0	0	46.9
CCC1(c2ccccc2)NC(=O)N(CC(=O)Nc2ccc3c(c2)CCC3)C1=O (stereo not drawn)	0	0	0	0	0	0	-
COc1cccc(/C=N/Nc2ncnc3scc(-c4ccccc4)c23)c1O	0	0	44.7	0	0	0	0
CN(C)c1ccc(N2C(=O)CC(Nc3ccc(N4CCOCC4)cc3)C2=O)cc1 (stereo not drawn)	0	0	0	0	0	0	-
Oc1c(Cl)cc(Cl)cc1/C=C/c1ccc2cccc(O)c2n1	0	0	36.8	0	0	0	47.9
Oc1ccc(F)c2cccnc12	0	0	0	0	0	0	-
COC(=O)C1CN(CCc2ccccc2)CCS(=O)(=O)N1Cc1ccc(C)cc1 (stereo not drawn)	0	0	-	0	-	0	-
Cn1c(/C=N/Nc2nc3ccccc3[nH]2)nc2ccccc21	0	0	36	0	0	0	44
CN(C)c1ccc(C=c2c3ccccc3n3c2c2ccccc2[n+]3C)cc1	0	17.4	87.4	0	30.7	57.5	89.6
